Measurements gathered from unrelated publications.
Each line is one published result; the experiments were not run side by side.
Target: Serine/threonine-protein kinase PLK4 (PLK4, Homo sapiens, UniProt O00444)
Sequence (O00444 1-970, as in one of the studies): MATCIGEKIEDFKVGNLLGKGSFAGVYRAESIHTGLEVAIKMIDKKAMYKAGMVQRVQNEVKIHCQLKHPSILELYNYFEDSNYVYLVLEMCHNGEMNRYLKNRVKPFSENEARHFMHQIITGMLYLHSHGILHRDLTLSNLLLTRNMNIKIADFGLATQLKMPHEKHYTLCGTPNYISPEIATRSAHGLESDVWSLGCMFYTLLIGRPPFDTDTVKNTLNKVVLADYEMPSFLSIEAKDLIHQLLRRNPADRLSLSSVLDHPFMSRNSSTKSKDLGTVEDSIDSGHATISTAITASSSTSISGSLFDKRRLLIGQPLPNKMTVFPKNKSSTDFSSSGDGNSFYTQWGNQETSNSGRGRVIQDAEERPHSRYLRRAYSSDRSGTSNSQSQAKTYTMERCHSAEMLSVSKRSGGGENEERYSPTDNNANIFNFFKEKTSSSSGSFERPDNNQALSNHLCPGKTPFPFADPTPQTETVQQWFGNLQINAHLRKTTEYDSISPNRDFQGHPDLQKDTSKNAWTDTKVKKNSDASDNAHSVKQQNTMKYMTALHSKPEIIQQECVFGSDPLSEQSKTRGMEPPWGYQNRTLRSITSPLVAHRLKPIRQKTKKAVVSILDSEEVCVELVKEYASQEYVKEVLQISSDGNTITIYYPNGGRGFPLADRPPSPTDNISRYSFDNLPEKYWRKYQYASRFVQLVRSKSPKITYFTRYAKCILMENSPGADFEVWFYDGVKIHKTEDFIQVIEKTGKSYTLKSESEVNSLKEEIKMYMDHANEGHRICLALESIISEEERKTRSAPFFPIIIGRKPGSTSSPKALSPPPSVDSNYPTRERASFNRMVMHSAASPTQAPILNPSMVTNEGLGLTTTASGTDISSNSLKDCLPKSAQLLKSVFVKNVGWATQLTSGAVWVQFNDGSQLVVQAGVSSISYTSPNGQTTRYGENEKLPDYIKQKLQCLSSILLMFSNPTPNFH

O=C(c1ccc(Nc2ncc(Cl)c(-c3ccc(Cl)s3)n2)cc1)N1CCC(N2CCCC2)CC1  remaining binding (binding; competition with immobilised ligand; 1 µM): 9.2%
CN1CCN(c2cnc3c(C4CCN(C(=O)c5ccc(OC(F)(F)F)cc5N)CC4)ncnc3c2)CC1  remaining binding (cell-free assay; competition with immobilised ligand; 1 µM): 83%
Cc1cnn2ncc(-c3ccnc(N(C)C)n3)c2c1  remaining binding (binding; 1 µM): 74%
N#Cc1ccccc1CSc1nnc2c(n1)[nH]c1ccccc12  remaining binding (binding; competition with immobilised ligand; 10 µM): 100%
O=C(c1ccc(Nc2nccc(-c3cc4ccccc4s3)n2)cc1)N1CCC(N2CCCC2)CC1  remaining binding (binding; competition with immobilised ligand; 1 µM): 56%
N#CC1(c2ccccn2)CCN(Cc2cc(C(=O)N3CCCC3)c(=O)n3ccccc23)CC1  remaining binding (cell-free assay; competition with immobilised ligand; 1 µM): 87%
CNC(=O)[C@@H]1CC[C@@H](n2c(-c3ccc4cnccc4c3)nc3ccc(C(=O)NCc4cccc(C(N)=O)c4)cc32)C1  remaining binding (binding; competition with immobilised ligand; 1 µM): 100%
c1cnn2ncc(-c3ccnc(N4CCC45COC5)n3)c2c1  remaining binding (binding; 1 µM): 79%
C[C@@H]1CN(c2ccc3ncc(-c4ccc5[nH]nc(C6CC6)c5c4)n3n2)C[C@H](C)O1  remaining binding (binding; competition with immobilised ligand; 0.5 µM): 90%
CN([C@@H]1CCc2c(CC(=O)O)c3cc(S(C)(=O)=O)ccc3n2C1)S(=O)(=O)c1ccc(F)cc1  remaining binding (cell-free assay; competition with immobilised ligand; 1 µM): 100%
C[C@@H](c1ccc(-n2cnc3c(N)ncnc32)cc1)N1CCc2nn(C)c(Cc3ccccc3)c2C1=O  remaining binding (binding; competition with immobilised ligand; 0.1 µM): 72%
CCCCN(CCCC)C(=O)CN1C[C@H](c2cc(OC)c3c(c2)OCO3)[C@@H](C(=O)O)[C@@H]1CC(C)(C)CCC  remaining binding (cell-free assay; competition with immobilised ligand; 1 µM): 100%
c1cncc(-c2cccc(Nc3nccc(NC4CCCCC4)n3)c2)c1  remaining binding (binding; competition with immobilised ligand; 10 µM): 34%
C[C@@H]1CCN(c2nccc(-c3cnn4ncccc34)n2)C1  remaining binding (binding; 1 µM): 100%
COc1cc(C(=O)N2CCC(N3CCN(C)CC3)CC2)ccc1Nc1ncc2c(n1)N(C)c1ccccc1C(=O)N2C  remaining binding (binding; competition with immobilised ligand; 10 µM): 0%
N[C@@H]1CCN(c2nccc(-c3cnn4ncccc34)n2)C1  remaining binding (binding; 1 µM): 100%
O=C(Nc1c[nH]nc1C(=O)NC1CCNCC1)c1cc(F)cc(F)c1  remaining binding (binding; competition with immobilised ligand; 1 µM): 97%
COc1ccnn2ncc(-c3ccnc(N(C)C)n3)c12  remaining binding (binding; 1 µM): 69%
O=C(c1ccc(Nc2ncc(Cl)c(-c3cc4ccccc4s3)n2)cc1)N1CCC(N2CCCC2)CC1  remaining binding (binding; competition with immobilised ligand; 1 µM): 39%
C=CC(=O)N1CCC(C(=O)NCC(=O)N2CCN(c3nc(-c4cnc(N)nc4C(F)F)nc(N4CCOCC4)n3)CC2)CC1  remaining binding (binding; competition with immobilised ligand; 1 µM): 89%
O=C(N1CCS(=O)(=O)CC1)N1C[C@H](c2ccc(OC(F)(F)F)cc2)C[C@H](c2nc(C3CC3)no2)C1  remaining binding (cell-free assay; competition with immobilised ligand; 1 µM): 100%
CN(c1nccc(-c2cnn3ncccc23)n1)C1CC1  remaining binding (binding; 1 µM): 100%
CC(=O)Nc1c(C(C)=O)c(=O)n(C)c2nc(-c3ccc(Cl)cc3Cl)c(-c3ccc(Cl)cc3)cc12  remaining binding (cell-free assay; competition with immobilised ligand; 1 µM): 100%
CC(C)(C)c1ccc(-c2nc(CBr)nn2-c2cccc(O)c2)cc1  remaining binding (cell-free assay; competition with immobilised ligand; 10 µM): 88%
CC(=O)c1c(NS(C)(=O)=O)c2cc(-c3ccc(Cl)cc3)c(-c3ccc(Cl)cc3Cl)nc2n(C)c1=O  remaining binding (cell-free assay; competition with immobilised ligand; 1 µM): 100%
FC(F)(F)Oc1cccc(-c2cnc3ccc(-c4ccncc4)nn23)c1  remaining binding (cell-free assay; competition with immobilised ligand; 5 µM): 91%
